Screening data from PubChem BioAssay.
The list is not random: actives were taken first. Their share in the collection is about 4.1%.
NS3 helicase inh: inhibitors of Hepatitis C virus NS3 helicase | NS3 helicase DNA unwinding, Cy5 molecular beacon fluorescence | inhibition, % at 10.9 µM | 290,000 tested, 0.56% active | AID 1800;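 active means inhibition above the mean of all tested compounds plus 3 SD, set per campaign, cut at about 35% in these data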;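 further: 0% = DMSO wells and 100% = thioflavine S control wells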
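Measured by: Cy5 fluorescence, 0 and 60 min reads / Assay system: NS3 helicase fragment of HCV / Control set: low DMSO, high thioflavine S at 110 µM / Times: 1 h reaction at 25 °C, ATP-initiated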
MEKK2 mut-MEK5: signal of MEK5 binding to mutant human MEKK2 PB1 domain; bead flow cytometry, Alexa488-MEK5 binding to MEKK2 mutant; 290,000 tested, 0.35% active; percent response, % at 10 µM; in the data active means percent response above about 24%, passing the limit was not always enough
MEKK2 WT-MEK5: raises or lowers MEK5 binding to wildtype human MEKK2 PB1 domain | binding response (% of control), % at 10 µM | bead flow cytometry, Alexa488-MEK5 binding to MEKK2 WT; actives lie on both sides | Q9Y2U5 | 290,000 tested, 1.1% active; in the data active means binding response below about 67% or above about 130%
MEKK3 PB1 HTS: MEKK3-MEK5 PB1 interaction, increase or decrease; Q99759; bead-based flow cytometry, Alexa488-MEK5 binding to MEKK3; actives lie on both sides; 0 = blocked by unlabeled MEK5, 100 = vehicle; binding response (% of control), % at 10 µM; 290,000 tested, 1.4% active;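 active means binding response more than 3 SD above or below the average of its plate-row segment, actives on both sides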;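 further: Alexa488 bead fluorescence after subtracting the streptavidin-only scavenger bead signal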
Target sequence (Q99759 whole entry, looked up): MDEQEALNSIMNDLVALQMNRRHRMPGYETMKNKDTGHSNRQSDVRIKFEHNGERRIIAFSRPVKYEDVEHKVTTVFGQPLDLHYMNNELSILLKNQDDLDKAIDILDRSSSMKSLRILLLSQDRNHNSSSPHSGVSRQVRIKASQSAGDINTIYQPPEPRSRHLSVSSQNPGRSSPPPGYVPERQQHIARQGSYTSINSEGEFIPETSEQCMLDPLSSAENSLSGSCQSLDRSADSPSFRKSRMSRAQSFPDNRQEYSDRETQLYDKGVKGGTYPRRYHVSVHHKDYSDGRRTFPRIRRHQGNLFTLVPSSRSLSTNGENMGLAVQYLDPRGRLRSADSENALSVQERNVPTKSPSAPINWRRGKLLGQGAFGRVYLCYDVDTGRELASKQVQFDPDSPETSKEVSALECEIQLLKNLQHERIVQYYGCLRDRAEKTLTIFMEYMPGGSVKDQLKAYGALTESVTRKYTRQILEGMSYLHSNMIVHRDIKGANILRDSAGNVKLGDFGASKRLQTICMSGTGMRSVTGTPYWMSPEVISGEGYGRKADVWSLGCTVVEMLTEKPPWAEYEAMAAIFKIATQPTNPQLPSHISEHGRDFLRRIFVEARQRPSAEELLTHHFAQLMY
DNA FID counter-1: fluorescent intercalator displacement, NS3 helicase counter-screen; DNA fluorescent intercalator displacement, fluorescence; inhibition, % at 7.9 µM; 290,000 tested, 0.17% active; AID 1845;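 further: 0% = vehicle and 100% = reference compound; higher means more ethidium bromide displaced from hairpin DNA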
T cruzi repl: blocks replication of Trypanosoma cruzi. inhibition, % (concentration not given with the values). T. cruzi beta-gal in NIH3T3, luminescence, 90 h. AID 1885. 300,000 tested, 1.4% active;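 active means mean inhibition across valid replicates above about 55%, limit read from the data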;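 further: signal also drops with host cell toxicity which is not excluded here; 0% = plate median of DMSO wells and 100% = zero luminescence signal; higher percent means less beta-gal luminescence so fewer parasites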
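Assay system: NIH/3T3 fibroblasts plus reporter T. cruzi. Amount: NIH/3T3 cells, 5,000 per well. Buffer or medium: DMEM, 2% fetal bovine serum. Doses: compound pinned at 50 nL/well, DMSO. Schedule: ≥90 h infection period, 3 h prior cell attachment. Signal: luminescent β-galactosidase signal after 60 min lysis. Read-out: parasite load inhibition, %.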
NS3 hel confirm: confirmation of Hepatitis C virus NS3 helicase inhibitors | shares compounds with NS3 helicase inh | NS3 helicase DNA unwinding, Cy5 molecular beacon fluorescence | inhibition, % at 10.9 µM | 1,600 tested, 31% active | AID 1943;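 active means inhibition above the mean of all tested compounds plus 3 SD, cutoff set per campaign, cut at about 36% in these data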
DNA FID counter-2: counter-screen for HCV NS3 helicase inhibitors: DNA intercalator displacement; shares compounds with NS3 helicase inh; DNA fluorescent intercalator displacement, fluorescence; inhibition, % at 7.9 µM; 1,600 tested, 4% active;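 further: 0% = vehicle and 100% = reference compound; higher means more displacement of ethidium bromide from the DNA hairpin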
DNA FID DR: DNA intercalator displacement in dose response | IC50, µM | 120 tested, under 10 active | fluorescent intercalator displacement from DNA, fluorescence | shares compounds with NS3 helicase inh; call rule not given here
Starred values were filed as active, the others as inactive; · = not tested or not shown. Unless noted, no stated cut-off is given here; in the data, active means inhibition above about 37%; inactive means the rest.

SMILES | NS3 helicase inh | MEKK2 mut-MEK5 | MEKK2 WT-MEK5 | MEKK3 PB1 HTS | DNA FID counter-1 | T cruzi repl | NS3 hel confirm | DNA FID counter-2 | others
O=C(CC1SC(=O)N(c2ccccc2)C1=O)Nc1ccc(Br)cc1 (stereo not drawn) | 37* | -5 | 98 | 101 | -13 | 2 | -9 | 11
O=C(N/N=C\C=C\c1ccco1)C1COc2ccccc2O1 (stereo not drawn) | 44* | -20 | 95 | 93 | -18 | -10 | -2 | -8
Cc1cc(OCc2nc(-c3ccncc3)no2)cc(C)c1Cl | -10 | 4 | 97 | 103 | -3 | 28 | · | ·
Cc1cccc(N2C(=O)C(O)=C(C(=O)c3cccs3)C2c2cccc(Oc3ccccc3)c2)n1 (stereo not drawn) | 80* | -2 | 97 | 96 | -34 | 8 | 114* | 18 | DNA FID DR=>79
CC[C@@H](C)[C@H](NC(=O)Cc1c(C)c2cc3c(C)c(C)oc3c(C)c2oc1=O)C(=O)O | 49* | 2 | 99 | 102 | -15 | -6 | 75* | 9
O=C(Nc1ccc(Cl)cc1)c1cccc(S(=O)(=O)Nc2ccccn2)c1 | -10 | -4 | 96 | 99 | -12 | 0 | · | ·
O=C(/C=C/c1ccccc1)Nc1ccc(C(=O)N2CCCCC2)cc1 | 4 | 0 | 97 | 101 | -27 | -18 | · | ·
O=C(Nc1ccc(F)cc1)N(Cc1cccs1)Cc1cc2cc3c(cc2[nH]c1=O)OCO3 | -4 | 0 | 97 | 107 | -2 | 47 | · | ·
COc1ccc(-c2cc(C(=O)Nc3ccc(O)cc3)c3ccccc3n2)cc1OC | 45* | 1 | 93 | 97 | -16 | -13 | -4 | -24
Cc1ccc(Cn2cc(CCC(=O)O)c3ccccc32)cc1 | 49* | 4 | 103 | 101 | -31 | -8 | 12 | -21
CCOC(=O)c1sc2nc3c(SCCC(=O)O)cc(C(=O)c4cc(OC)ccc4O)cn3c(=O)c2c1C | 40* | -8 | 91 | 100 | -14 | 5 | 83* | 14 | DNA FID DR=>79
O=C(CCS(=O)(=O)c1ccccc1)Nc1ccc(Cl)cn1 | -2 | 5 | 105 | 103 | -9 | -6 | · | ·
Cc1nc2cc(NCc3ccccc3O)ccc2n1Cc1ccccc1 | -23 | -8 | 93 | 106 | 3 | 1 | · | ·
Cc1c2c(n3c(nc4ccccc43)c1C#N)N(c1ccccc1)CC2 | 4 | -1 | 101 | 100 | -5 | · | · | ·
O=S(=O)(c1cccs1)N1CN(Cc2ccc(F)cc2)c2nc3ccccc3nc21 | 50* | -1 | 98 | 103 | -1 | · | -20 | -2
CC(C)OC(=O)c1cc2c(ccn2C)n1CC(=O)N(Cc1ccccc1)c1ccc(F)cc1 | 38* | -2 | 94 | 102 | -42 | 39 | -12 | -38
CC(=O)c1ccc(N2Cc3ccccc3/C2=N\C(=O)Nc2ccc(Cl)cc2)cc1 | -4 | -1 | 96 | 98 | -4 | 26 | · | ·
O=C(Nc1ccn(Cc2ccccc2F)n1)c1ccc(COc2ccccc2Cl)cc1 | -10 | · | · | · | -8 | 24 | · | ·
COC(=O)/C=C1\N/C(=N\c2nc(C)cc(C)n2)N(c2ccc(C)c(C)c2)C1=O | 1 | -3 | 99 | 99 | -15 | -1 | · | ·
COc1cc(/C=C2\SC(=O)N(CC(=O)Nc3ccc(C)cc3)C2=O)cc(Cl)c1OCC(=O)O | 43* | -2 | 93 | 96 | 13 | -7 | 62* | 19
COc1ccc(-c2csc(N(CCCN3CCOCC3)C(=O)CCl)n2)cc1 | -10 | 14 | 123 | 110 | 6 | 5 | · | ·
CN=c1scc(-c2ccc(F)cc2)n1/N=C/c1ccc(O)c(O)c1 | 45* | -5 | 90 | 102 | -22 | · | -21 | 8
CCOC(=O)C1=NN(C(=O)c2ccccc2)C(O)(c2ccc(C)cc2)C1 (stereo not drawn) | 44* | -3 | 90 | 94 | -19 | -12 | -9 | -8
COc1cc(/C=C(\CC(=O)O)c2nc3ccccc3s2)cc(OC)c1O | 4 | -6 | 94 | 99 | -31 | -11 | · | ·
CC(C)OCCCNC(=O)C(NS(=O)(=O)c1ccc2c(c1)c(=O)n(C)c(=O)n2C)c1ccccc1 (stereo not drawn) | 7 | -3 | 91 | 103 | -11 | -4 | · | ·
SMILES | NS3 helicase inh | MEKK2 mut-MEK5 | MEKK2 WT-MEK5 | MEKK3 PB1 HTS | DNA FID counter-1 | T cruzi repl | NS3 hel confirm | DNA FID counter-2 | others
CCC(c1c(C)n(C)n(-c2ccccc2)c1=O)c1c(C)n(C)n(-c2ccccc2)c1=O | 39* | -2 | 99 | 100 | 0 | -7 | -13 | -2
COc1cccc(C(=O)Nc2nnc(S(=O)(=O)Nc3cccc(C)c3)s2)c1 | 46* | 2 | 94 | 100 | -13 | 1 | 19 | 11
CCCCC1=CC2=C(c3ccco3)C(=O)C(C)(OC(=O)c3ccc(OC)cc3)C(=O)C2=CN1c1ccc(OC)cc1 (stereo not drawn) | · | 2 | 127 | 111 | · | -4 | · | ·
CC(C)(C)c1ccc(C2C(C(=O)c3ccco3)=C(O)C(=O)N2CC2CCCO2)cc1 (stereo not drawn) | 37* | 2 | 103 | 98 | -44 | -2 | 10 | -13
O=C(CCC(NC(=O)OCc1ccccc1)C(=O)OCC(=O)N1CCCCC1)OCC(=O)N1CCCCC1 (stereo not drawn) | 1 | -4 | 84 | 86 | -36 | -9 | · | ·
COc1ccccc1NC(=O)CCS(=O)(=O)c1ccc2c(c1)NC(=O)C(C)S2 (stereo not drawn) | 46* | 0 | 100 | 99 | -35 | -1 | -14 | -17
CN(C)c1ccc(CNCC2CCCO2)cc1 (stereo not drawn) | 6 | 10 | 112 | 107 | -3 | 11 | · | ·
CC(C)(C)c1ccc(OCC(=O)N(Cc2cccs2)C2CCS(=O)(=O)C2)cc1 (stereo not drawn) | -3 | 0 | 97 | 98 | -36 | -3 | · | ·
O=C1CCC(C(=O)N2CCSCC2)CN1Cc1cccc(C(F)(F)F)c1 (stereo not drawn) | -4 | 2 | 107 | 98 | -21 | 2 | · | ·
Cc1cc(N2CCCC2=O)ccc1S(=O)(=O)NC1CCCCC1 | 2 | -3 | 96 | 99 | -18 | 5 | · | ·
Cc1ccc(-c2nc(CNC(=O)c3ccco3)cs2)cc1 | 41* | 11 | 104 | 104 | -44 | -3 | -18 | -10
COc1ccc(-c2c(C#N)c(SCC(=O)c3cc4ccccc4oc3=O)nc(C)c2C(=O)Nc2ccccc2)cc1 | 52* | 38 | 108 | 106 | -9 | -5 | 11 | -5
O=C(c1ccccc1F)N(Cc1cccnc1)Cc1cc2cc3c(cc2[nH]c1=O)OCCO3 | -6 | -2 | 95 | 99 | -21 | 2 | · | ·
O=C(O)COc1ccccc1C(Nc1cccnc1)c1cc(Cl)c2cccnc2c1O (stereo not drawn) | 37* | -8 | 83 | 97 | -9 | -23 | 69* | 81*
